Measurements reported in ChEMBL document CHEMBL3774319, “Novel indole sulfides as potent HIV-1 NNRTIs” (Bioorg Med Chem Lett, 2016).

Columns and labels:
[1] = tested on: Human immunodeficiency virus 1; test: Antiretroviral activity against HIV-1 infected in HEK293T cells assessed as inhibition of viral replication by single-cycle assay; format: functional, organism-based; settings: Human immunodeficiency virus 1, HEK-293T
Method in brief: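 In vitro single-cycle, non-replicative phenotypic anti-HIV-1 assay; IC50 values derived from it.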

[2] = Cytotoxicity against HEK293T cells by MTT assay; format: cell-based, HEK-293T; settings: human
Method in brief: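 HEK293T cells read out with a tetrazolium-based colorimetric assay to give toxicity values.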

[3] = Stability in ethanol solution containing sulfuric acid assessed as compound degradation at 0.10 mmol measured within 2 hrs by HPLC method; format: physicochemical

SMILES | IC50 [1] [µM] | CC50 [2] [µM] | Stability [3]
CCOC(=O)c1[nH]c2ccc(Cl)cc2c1C(OC)c1cccc(Br)c1 (racemic) | 0.02 | 26.4 | 
CSC(c1ccccc1)c1c[nH]c2ccc(Cl)cc12 (racemic) | 9.95 | 52.7 | 
CCOC(=O)c1[nH]c2ccc(Cl)cc2c1N(CC)c1ccccc1 | 1.2 | 22.8 | 
CCOC(=O)c1[nH]c2ccc(Cl)cc2c1C(OC)c1cccc(C)c1 (racemic) | 0.02 | 27.4 | Unstable
CCOC(=O)c1[nH]c2ccc(Cl)cc2c1C(SC)c1ccccc1 (racemic) | 0.039 | 26.1 | 
CCOC(=O)c1[nH]c2ccc(Cl)cc2c1C(SC)c1cc(C)cc(C)c1 (racemic) | 0.06 | 32 | 
CCOC(=O)c1[nH]c2ccc(Cl)cc2c1C(SC)c1cccc(Cl)c1 (racemic) | 0.042 | 28.6 | 
CCOC(=O)c1[nH]c2ccc(Cl)cc2c1C(SC)c1cccc(C)c1 (racemic) | 0.038 | 29.6 | Stable
CCOC(=O)c1[nH]c2ccc(Cl)cc2c1C(OC)c1cccc(Cl)c1 (racemic) | 0.033 | 26.8 | 
